Measurements of several laboratories.
Each line is one published result; the experiments were not run side by side.
Target: Tyrosine-protein kinase TXK (TXK, Homo sapiens, UniProt P42681)
Sequence (P42681 1-527, as in one of the studies): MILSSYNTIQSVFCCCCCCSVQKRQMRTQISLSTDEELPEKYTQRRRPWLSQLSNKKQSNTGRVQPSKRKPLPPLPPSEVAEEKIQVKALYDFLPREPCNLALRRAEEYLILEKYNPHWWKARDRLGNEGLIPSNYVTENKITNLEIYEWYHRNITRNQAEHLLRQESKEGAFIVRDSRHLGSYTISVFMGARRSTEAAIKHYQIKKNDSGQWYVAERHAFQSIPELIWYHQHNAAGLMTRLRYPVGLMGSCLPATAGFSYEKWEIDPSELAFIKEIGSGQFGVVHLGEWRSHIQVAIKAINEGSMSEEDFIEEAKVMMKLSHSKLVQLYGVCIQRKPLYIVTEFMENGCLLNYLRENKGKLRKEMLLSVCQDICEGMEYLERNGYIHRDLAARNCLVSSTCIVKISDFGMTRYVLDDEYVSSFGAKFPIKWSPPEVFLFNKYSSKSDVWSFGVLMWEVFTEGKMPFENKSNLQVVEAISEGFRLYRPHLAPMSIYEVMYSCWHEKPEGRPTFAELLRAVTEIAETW

The remaining activity of `Cc1sc(C(=O)NC2COC2)cc1-n1cc(NC(=O)Nc2c(F)cccc2Cl)cn1` is reported as 76.7% (enzyme activity, inhibitor; 10 µM).
`c1nc2c(Nc3ccc4c(c3)OCCO4)nc(Nc3ccc4c(c3)OCCO4)nc2[nH]1` has an activity vs control of 8% (enzyme activity, inhibitor; 10 µM).
`CS(=O)(=O)CCNCc1ccc(-c2ccc3ncnc(Nc4ccc(OCc5cccc(F)c5)c(Cl)c4)c3c2)o1` gave a remaining signal of 110% (cell-free assay; 0.5 µM).
`CCCOc1ccc(OC)c(F)c1C(=O)c1ccc(C(=O)N[C@@H]2CNC[C@H]2NC(=O)c2ccc3[nH]ncc3c2)cc1` gave a remaining activity of 64% (enzyme activity, inhibitor; 10 µM).
For `CCOC(=O)c1cc2cc(-c3cc(C(=O)NCc4ccc(C(=O)O)cc4)nn3C)ccc2[nH]1`, the remaining binding was 90% (binding, competition with immobilised ligand; 0.1 µM).
`O=C(Nc1cnn(-c2csc(C(=O)NC3COC3)c2)c1)Nc1c(F)cccc1Cl` gave a remaining activity of 90.8% (enzyme activity, inhibitor; 5 µM).
With `O=C(NS(=O)(=O)c1ccc(NCC2CCOCC2)c([N+](=O)[O-])c1)c1ccc(N2CCN(Cc3ccc(C(F)(F)F)cc3-c3ccc(Cl)cc3)CC2)cc1Oc1cnc2[nH]ccc2c1` the remaining binding was 94% (cell-free assay, competition with immobilised ligand; 1 µM).
With `CC/C(=N\NC(=O)NCc1cccc(O)c1)c1ccc(O)c(C)c1O` the inhibition was -0.3% (enzyme activity, inhibitor; 0.1 µM).
With `O=C(N[C@H]1CCCCC/C=C\C2C[C@@]2(C(=O)O)NC(=O)[C@@H]2C[C@@H](Oc3ccncc3)CN2C1=O)OC1CCCC1` (stereo partly drawn) the remaining binding was 87% (binding, competition with immobilised ligand; 1 µM).
With `COc1cc2ncnc(Nc3ccc(Oc4ccccc4)cc3C)c2cc1OC` the inhibition was 16% (enzyme activity, inhibitor; 1 µM).
For `CC(C)(C)c1nc2c(s1)c1nc(N)ncc1c1ccc(NS(=O)(=O)c3c(F)cccc3F)c(F)c12`, the remaining activity was 71% (enzyme activity, inhibitor, radiometric; 1 µM).
For `CCS(=O)(=O)c1cc2cc(C[C@](O)(CC(C)(C)c3ccc(F)cc3C(N)=O)C(F)(F)F)[nH]c2cn1`, the remaining binding was 90% (cell-free assay, competition with immobilised ligand; 1 µM).
The activity vs control of `Cc1ccc(C(=O)NCc2ccsc2)cc1C#Cc1cn(C(C)C)c2ncnc(N)c12` is reported as 36% (enzyme activity, inhibitor; 1 µM).
With `COc1cc2nccc(Oc3ccc(NC(=O)c4c5n(n(-c6ccc(F)cc6)c4=O)CCCC5)cc3)c2cc1OC` the inhibition was -2% (enzyme activity, inhibitor; 0.1 µM).
For `O=C1NC(=O)c2cc(Nc3ccc(F)cc3)c(Nc3ccc(F)cc3)cc21`, the remaining signal was 84.1% (cell-free assay; 0.5 µM).
`CN(C(=O)c1ccccc1)c1cc(N(C)c2ccc3c(c2)CCc2ccc(C(=O)NCCN4CCOCC4)cc2C3=O)ccc1F` gave a remaining binding of 79% (binding, competition with immobilised ligand; 1 µM).
`Oc1ccc(-c2nc(-c3ccncc3)c(-c3ccc(F)cc3)[nH]2)cc1` has a remaining signal of 78.5% (cell-free assay; 0.5 µM).
With `NS(=O)(=O)c1cc(NC(=O)Cc2ccccc2)ccc1Oc1cccc(Cl)c1` the remaining binding was 92% (binding, competition with immobilised ligand; 1 µM).
